ChEMBL document CHEMBL1124197, “3-[1-(2-Benzoxazolyl)hydrazino]propanenitrile derivatives: inhibitors of immune complex induced inflammation” (1988)
Calls of active or inactive are those of the source. The calls are words filed in the database; no cut-off is given here.

What was measured:
Rattus norvegicus [1] = species: Rattus norvegicus; assay: Effective dose required for 40% inhibition of rat dermal reverse passive Arthus reaction (RPAR); type: functional
In short: (§1)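 Fasted male rats received BSA intravenously and about 1 h later a challenge of rabbit anti-BSA given intradermally. Compound was dosed orally 30 min before the challenge. Rats were killed 4 h later and dermal lesion size was measured. ED40 with 95% confidence limits came from least-squares regression.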

Rattus norvegicus [2] = assay: In vivo inhibition of rat dermal passive revers arthus reaction following p.o. administration; Inactive.; type: functional, organism-based
Rattus norvegicus [3] = species: Rattus norvegicus; assay: Inhibition of pleural reverse passive Arthus reactions (RPAR) in rat (exudate volume); type: functional
In short: (§2)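 Fasted male rats were given BSA intravenously, then about 1 h later rabbit anti-BSA intrapleurally. Oral dosing was 30 min before the challenge. After 4 h the rats were killed and pleural exudate fluid volume and white blood cell accumulation were determined. ED50 with 95% confidence limits came from least-squares regression.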

Rattus norvegicus [4] = species: Rattus norvegicus; assay: Inhibition of pleural reverse passive Arthus reactions (exudate white blood cells (WBC)); type: functional; in short: as §2
Rattus norvegicus [5] = species: Rattus norvegicus; assay: Effect in rat pleural Carrageenan test (exudate volume); type: functional
Rattus norvegicus [6] = species: Rattus norvegicus; assay: Effect in rat pleural Carrageenan test (exudate white blood cells (WBC)); type: functional
Rattus norvegicus [7] = assay: Inhibition of pleural reverse passive Arthus reactions (RPAR) in rat (exudate volume); No significant inhibition at 56 umol/kg (Inactive); type: functional, organism-based; in short: as §2
Rattus norvegicus [8] = assay: Inhibition of pleural reverse passive Arthus reactions (exudate white blood cells (WBC)); No significant inhibition at 56 umol/kg (Inactive); type: functional, organism-based; in short: as §2
Rattus norvegicus [9] = assay: Effective dose of compound for 40% inhibition of rat dermal reverse passive Arthus reaction (RPAR) on peroral administration; No significant inhibition at 56 umol/kg (Inactive); type: functional, organism-based; in short: as §1
Rattus norvegicus [10] = assay: Effect in rat pleural Carrageenan test (exudate white blood cells (WBC)); No significant effect at 28 umol/kg (Not active); type: functional, organism-based

Row | SMILES | ED40 (Rattus norvegicus [1]) [µM/kg] | other results
1 | CCN(CC)CCN(N)c1nc2ccccc2o1 | 611 | –
2 | N#CCCN(N)c1nc2cc(Cl)ccc2o1 | 177 | –
3 | CSCCN(N)c1nc2ccccc2o1 | 913 | –
4 | N#CCCN(NC(=O)NC1CCCCC1)c1nc2ccccc2o1 | – | ED40 (Rattus norvegicus [2]): inactive
5 | N#CCCN(N)c1cnccn1 | 760 | –
6 | Cc1cccc2oc(N(N)CCC#N)nc12 | 356 | –
7 | Cc1cc(Cl)cc2nc(N(N)CCC#N)oc12 | 191 | –
8 | CNN(CCC#N)c1nc2ccccc2o1 | 250 | –
9 | Cc1cc2oc(N(N)CCC#N)nc2c(C)c1C | 139 | –
10 | N#CCCN(N)c1nc2ccccc2s1 | 128 | –
11 | NN(CCCO)c1nc2ccccc2o1 | 576 | –
12 | Cc1ccc2oc(N(N)CCC#N)nc2c1 | 83 | ED50 (Rattus norvegicus [3]): 148 µmol/kg; ED50 (Rattus norvegicus [4]): 175 µmol/kg
13 | N#CCCN(N)C1Cc2ccccc2C1 | 565 | –
14 | COCCN(N)c1nc2ccccc2o1 | 300 | –
15 | NN(CCSc1ccccc1)c1nc2ccccc2o1 | – | ED40 (Rattus norvegicus [2]): inactive
16 | N#CCCN(N)c1nc2ccccc2o1 | 84 | ED50 (Rattus norvegicus [3]): 238 µmol/kg; ED50 (Rattus norvegicus [4]): 243 µmol/kg; ED50 (Rattus norvegicus [5]): 105 µmol/kg; ED50 (Rattus norvegicus [6]): 171 µmol/kg
17 | N#CCCN(N)c1nc(-c2ccccc2)c(-c2ccccc2)o1 | 332 | –
18 | N#CCC(=O)N(N)c1nc2ccccc2o1 | – | ED40 (Rattus norvegicus [2]): inactive
19 | Cc1cccc2nc(N(N)CCC#N)oc12 | 250 | –
20 | COc1ccc2nc(N(N)CCC#N)oc2c1 | 388 | –
21 | NN(CCOc1ccccc1)c1nc2ccccc2o1 | 457 | –
22 | N#CCCN(N)c1ccc(-c2ccccc2)nn1 | 672 | –
23 | Cc1cc(C)c2oc(N(N)CCC#N)nc2c1 | 161 | –
24 | NN(CCc1ccccc1)c1nc2ccccc2o1 | 962 | –
25 | Cc1cc(N(N)CCC#N)c2ccccc2n1 | 177 | –
26 | Cc1ccc2nc(N(N)CCC#N)oc2c1 | 216 | –

Row | SMILES | ED40 (Rattus norvegicus [1]) [µM/kg] | other results
27 | C[S+]([O-])c1ccc2oc(N(N)CCC#N)nc2c1 (stereo not given) | 607 | –
28 | N#CCCN(N)c1nc2cc(OCc3ccccc3)ccc2o1 | – | ED40 (Rattus norvegicus [2]): inactive
29 | Cc1nc(N(N)CCC#N)oc1C | 519 | –
30 | COCCN(N)c1nc2cc(C)ccc2o1 | 127 | –
31 | CS(=O)(=O)c1ccc2oc(N(N)CCC#N)nc2c1 | 407 | –
32 | N#CCCN(N)c1nc2cc(Oc3ccccc3)ccc2o1 | – | ED40 (Rattus norvegicus [2]): inactive
33 | CCNN(CCC#N)c1nc2ccccc2o1 | 196 | –
34 | CCOCCN(N)c1nc2cc(OC)ccc2o1 | 149 | –
35 | Cc1cc(C)c2oc(N(N)CCC#N)nc2c1C | 115 | –
36 | CSc1cc(C(C)(C)C)cc2nc(N(N)CCC#N)oc12 | 801 | –
37 | NN(CCO)c1nc2ccccc2o1 | 1247 | –
38 | CS(=O)(=O)NN(CCC#N)c1nc2ccccc2o1 | – | ED40 (Rattus norvegicus [2]): inactive
39 | COc1ccc2oc(N(CCC#N)NC=O)nc2c1 | 200 | –
40 | NN(CCc1ccccn1)c1nc2ccccc2o1 | 258 | –
41 | N#CCCN(N)c1nc2cc(F)ccc2o1 | 141 | –
42 | N#CCCN(N)c1nc2cc(C(=O)c3ccccc3)ccc2o1 | – | ED40 (Rattus norvegicus [2]): inactive
43 | CCCN(N)c1nc2ccccc2o1 | 400 | –
44 | COc1cc2nc(N(N)CCC#N)oc2cc1OC | 650 | –
45 | CCOC(=O)c1ccc2oc(N(N)CCC#N)nc2c1 | – | ED40 (Rattus norvegicus [2]): inactive
46 | COCCN(N)c1nc2cc(OC)ccc2o1 | 43 | –
47 | NN(CC[S+]([O-])c1ccccc1)c1nc2ccccc2o1 (stereo not given) | 719 | –
48 | CC(C#N)CN(N)c1nc2ccccc2o1 (stereo not given) | 210 | –
49 | N#CCCN(NC=O)c1nc2cc(C(F)(F)F)ccc2o1 | 87 | –
50 | N#CCCC(N)c1nc2ccccc2o1 (stereo not given) | – | ED40 (Rattus norvegicus [2]): inactive
51 | NN(CCN1CCOCC1)c1nc2ccccc2o1 | 825 | –
52 | Cc1cc2oc(N(N)CCC#N)nc2cc1Cl | 36 | –

Row | SMILES | ED40 (Rattus norvegicus [1]) [µM/kg] | other results
53 | CC(CC#N)N(N)c1nc2ccccc2o1 (stereo not given) | 245 | –
54 | CC(C)(C)c1ccc2oc(N(N)CCC#N)nc2c1 | 345 | –
55 | N#CCCN(N)c1nc2cc(C(F)(F)F)ccc2o1 | 26 | ED50 (Rattus norvegicus [3]): 70 µmol/kg; ED50 (Rattus norvegicus [4]): 92 µmol/kg
56 | N#CCCN(N)c1nc2cccc(Cl)c2o1 | 275 | –
57 | N#CCCN(N)C1=Nc2ccccc2C1 | 265 | –
58 | N#CCCN(N)C1=NS(=O)(=O)c2ccccc21 | 643 | –
59 | COCCN(N)c1nc2cc(C#N)ccc2o1 | 181 | –
60 | COC(=O)CCN(N)c1nc2ccccc2o1 | 1208 | –
61 | N#CCCN(C=O)c1nc2ccccc2o1 | – | ED40 (Rattus norvegicus [2]): inactive
62 | N#CCCN(N)c1nc2c(ccc3ccccc32)o1 | 346 | –
63 | NN(CCC(=O)O)c1nc2ccccc2o1 | – | ED40 (Rattus norvegicus [2]): inactive
64 | Cc1ccc2oc(N(CCC#N)NC=O)nc2c1 | 168 | –
65 | CNC(=O)NN(CCC#N)c1nc2ccccc2o1 | – | ED40 (Rattus norvegicus [2]): inactive
66 | N#CCCNc1nc2ccccc2o1 | 1302 | –
67 | N#CCCN(N)c1nc2cc(C#N)ccc2o1 | 66 | –
68 | N#CCCN(N)c1nccs1 | 390 | –
69 | N#CCCN(N)c1nc2cc3ccccc3cc2o1 | 306 | –
70 | COCCN(N)c1nc2cc(Cl)ccc2o1 | 136 | –
71 | N#CCCN(N)c1ncco1 | 360 | –
72 | [2H]C([2H])(C#N)CN(N)c1nc2ccccc2o1 | 255 | –
73 | Cc1coc(N(N)CCC#N)n1 | 705 | –
74 | N#CCCN(NC(N)=O)c1nc2ccccc2o1 | – | ED40 (Rattus norvegicus [2]): inactive
75 | C[C@]12CCC(=O)C=C1CC[C@@H]1[C@@H]2[C@@H](O)C[C@@]2(C)[C@H]1CC[C@]2(O)C(=O)CO [HYDROCORTISONE] | 33 | ED50 (Rattus norvegicus [3]): 38 µmol/kg; ED50 (Rattus norvegicus [4]): 50 µmol/kg; ED50 (Rattus norvegicus [5]): 12 µmol/kg; ED50 (Rattus norvegicus [6]): 9 µmol/kg
76 | NN(CCS(=O)(=O)c1ccccc1)c1nc2ccccc2o1 | – | ED40 (Rattus norvegicus [2]): inactive
77 | Cn1c(N(N)CCC#N)nc2ccccc21 | 349 | –
78 | C/C=N\N(CCC#N)c1nc2ccccc2o1 | 625 | –

Row | SMILES | ED40 (Rattus norvegicus [1]) [µM/kg] | other results
79 | Cc1cc2nc(N(N)CCC#N)oc2cc1C | 413 | –
80 | COc1ccc2oc(N(N)CCC#N)nc2c1 | 59 | ED50 (Rattus norvegicus [3]): 155 µmol/kg; ED50 (Rattus norvegicus [4]): 116 µmol/kg
81 | CS(=O)(=O)CCN(N)c1nc2ccccc2o1 | 278 | –
82 | NN(CCOc1ccc(F)cc1)c1nc2ccccc2o1 | 800 | –
83 | CC(C)S(=O)(=O)n1c(N(N)CCC#N)nc2ccccc21 | – | ED40 (Rattus norvegicus [2]): inactive
84 | COC(=O)N(CCC#N)c1nc2ccccc2o1 | – | ED40 (Rattus norvegicus [2]): inactive
85 | COCCN(N)c1nc2cc(C(F)(F)F)ccc2o1 | 47 | –
86 | CCN(N)c1nc2ccccc2o1 | 254 | –
87 | COc1ccc2c(c1)c(CC(=O)O)c(C)n2C(=O)c1ccc(Cl)cc1 [INDOMETHACIN] | – | ED50 (Rattus norvegicus [7]): inactive; ED50 (Rattus norvegicus [8]): inactive; ED40 (Rattus norvegicus [9]): inactive; ED50 (Rattus norvegicus [5]): 1.1 µmol/kg; ED50 (Rattus norvegicus [10]): inactive
88 | CC(=O)N(CCC#N)c1nc2ccccc2o1 | – | ED40 (Rattus norvegicus [2]): inactive
89 | C=NN(CCC#N)c1nc2ccccc2o1 | 845 | –
90 | CN(C)S(=O)(=O)n1c(N(N)CCC#N)nc2ccccc21 | – | ED40 (Rattus norvegicus [2]): inactive
91 | NC(=O)CCN(N)c1nc2ccccc2o1 | 1009 | –
92 | COC(=O)NN(CCC#N)c1nc2ccccc2o1 | 695 | –
93 | N#CCCSc1nc2ccccc2o1 | 1268 | –
94 | N#CCCN(N)c1ncc(-c2ccccc2)cn1 | 121 | –
95 | CC(=O)NN(CCC#N)c1nc2ccccc2o1 | 402 | –
96 | C/N=C(\S)NN(CCC#N)c1nc2ccccc2o1 | – | ED40 (Rattus norvegicus [2]): inactive
97 | N#CCCN(N)c1nc2cc(-c3ccccc3)ccc2o1 | – | ED40 (Rattus norvegicus [2]): inactive
98 | CSc1ccc2oc(N(N)CCC#N)nc2c1 | 399 | –
99 | CCc1ccc2oc(N(N)CCC#N)nc2c1 | 330 | –
100 | N#CCCN(NC=O)c1nc2ccccc2o1 | 142 | –
101 | N#CCCN(N)c1nc(-c2ccccc2)co1 | 119 | –
102 | C#CCCN(N)c1nc2ccccc2o1 | 348 | –
